Legend:
Format in all cases: functional
Micrococcus luteus [1] = experiment: Antibacterial activity against Micrococcus luteus ATCC 9631 at 25 mg/ml after 24 hrs by agar diffusion test; conditions: ATCC 9631, 24 h, read-out: DIZ
Procedure, shortened: (§1)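 Agar diffusion: wells in agar filled with […] DMSO solution of compound at various concentrations; diameter of clear zone around application point measured. Bacteria grown 24 h at 37 °C on nutrient agar. Compounds first screened at 50 mg/ml; those active then tested at lower concentrations. Bracketed value = lowest concentration (mg/ml) giving zone >11 mm, reported only if activity retained at ≤1.25 mg/ml.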

Escherichia coli [2] = experiment: Antibacterial activity against Escherichia coli ATCC 8739 at 25 mg/ml after 24 hrs by agar diffusion test; conditions: ATCC 8739, 24 h, read-out: DIZ; procedure, shortened: as §1
Bacillus subtilis [3] = experiment: Antibacterial activity against Bacillus subtilis ATCC 6633 at 5 mg/ml after 24 hrs by agar diffusion test; conditions: ATCC 6633, 24 h, read-out: DIZ
Procedure, shortened: (§2)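 Agar diffusion: bacteria grown 24 h at 37 °C on nutrient agar; wells cut in the seeded agar are filled with compound solution in DMSO. Read-out is the diameter of the clear zone around the application point.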

Bacillus [4] = experiment: Antibacterial activity against Bacillus idosus B 241 at 5 mg/ml after 24 hrs by agar diffusion test; conditions: B 241, 24 h, read-out: DIZ; procedure, shortened: as §1
Priestia megaterium [5] = experiment: Antibacterial activity against Bacillus megaterium NRRL 1353895 at 5 mg/ml after 24 hrs by agar diffusion test; conditions: NRRL 1353895, 24 h, read-out: DIZ; procedure, shortened: as §1
Bacillus mycoides [6] = experiment: Antibacterial activity against Bacillus mycoides DSMZ 274 at 5 mg/ml after 24 hrs by agar diffusion test; conditions: DSMZ 274, 24 h, read-out: DIZ; procedure, shortened: as §1
Bacillus cereus [7] = experiment: Antibacterial activity against Bacillus cereus ATCC 11778 at 5 mg/ml after 24 hrs by agar diffusion test; conditions: ATCC 11778, 24 h, read-out: DIZ; procedure, shortened: as §1
Acinetobacter johnsonii [8] = experiment: Antibacterial activity against Acinetobacter johnsonii ATCC 17909 at 5 mg/ml after 24 hrs by agar diffusion test; conditions: ATCC 17909, 24 h, read-out: DIZ; procedure, shortened: as §1
Staphylococcus aureus [9] = experiment: Antibacterial activity against Staphylococcus aureus NRRL B 313 at 5 mg/ml after 24 hrs by agar diffusion test; conditions: NRRL B 313, 24 h, read-out: DIZ
Procedure, shortened: (§3)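 Agar diffusion: bacteria grown 24 h at 37 °C on nutrient agar. Wells in the agar are filled with […] of compound solution in DMSO at various concentrations. The diameter of the clear zone around the application point is measured. Bracketed values give the lowest concentration (mg/ml) that produces a zone >11 mm. A first screen is run at 50 mg/ml.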

Micrococcus luteus [10] = experiment: Antibacterial activity against Sarcina lutea ATCC 9341 at 5 mg/ml after 24 hrs by agar diffusion test; conditions: ATCC 9341, 24 h, read-out: DIZ; procedure, shortened: as §3
Micrococcus luteus [11] = experiment: Antibacterial activity against Micrococcus luteus ATCC 9631 at 5 mg/ml after 24 hrs by agar diffusion test; conditions: ATCC 9631, 24 h, read-out: DIZ; procedure, shortened: as §1
Escherichia coli [12] = experiment: Antibacterial activity against Escherichia coli ATCC 8739 at 5 mg/ml after 24 hrs by agar diffusion test; conditions: ATCC 8739, 24 h, read-out: DIZ; procedure, shortened: as §1
Bacillus subtilis [13] = experiment: Antibacterial activity against Bacillus subtilis ATCC 6633 at 1 mg/ml after 24 hrs by agar diffusion test; conditions: ATCC 6633, 24 h, read-out: DIZ; procedure, shortened: as §1
Bacillus [14] = experiment: Antibacterial activity against Bacillus idosus B 241 at 1 mg/ml after 24 hrs by agar diffusion test; conditions: B 241, 24 h, read-out: DIZ; procedure, shortened: as §1
Priestia megaterium [15] = experiment: Antibacterial activity against Bacillus megaterium NRRL 1353895 at 1 mg/ml after 24 hrs by agar diffusion test; conditions: NRRL 1353895, 24 h, read-out: DIZ; procedure, shortened: as §1
Bacillus mycoides [16] = experiment: Antibacterial activity against Bacillus mycoides DSMZ 274 at 1 mg/ml after 24 hrs by agar diffusion test; conditions: DSMZ 274, 24 h, read-out: DIZ; procedure, shortened: as §1
Bacillus cereus [17] = experiment: Antibacterial activity against Bacillus cereus ATCC 11778 at 1 mg/ml after 24 hrs by agar diffusion test; conditions: ATCC 11778, 24 h, read-out: DIZ; procedure, shortened: as §1
Acinetobacter johnsonii [18] = experiment: Antibacterial activity against Acinetobacter johnsonii ATCC 17909 at 1 mg/ml after 24 hrs by agar diffusion test; conditions: ATCC 17909, 24 h, read-out: DIZ; procedure, shortened: as §1
Staphylococcus aureus [19] = experiment: Antibacterial activity against Staphylococcus aureus NRRL B 313 at 1 mg/ml after 24 hrs by agar diffusion test; conditions: NRRL B 313, 24 h, read-out: DIZ; procedure, shortened: as §2
Micrococcus luteus [20] = experiment: Antibacterial activity against Sarcina lutea ATCC 9341 at 1 mg/ml after 24 hrs by agar diffusion test; conditions: ATCC 9341, 24 h, read-out: DIZ; procedure, shortened: as §1
Micrococcus luteus [21] = experiment: Antibacterial activity against Micrococcus luteus ATCC 9631 at 1 mg/ml after 24 hrs by agar diffusion test; conditions: ATCC 9631, 24 h, read-out: DIZ; procedure, shortened: as §1
Escherichia coli [22] = experiment: Antibacterial activity against Escherichia coli ATCC 8739 at 1 mg/ml after 24 hrs by agar diffusion test; conditions: ATCC 8739, 24 h, read-out: DIZ; procedure, shortened: as §1
Bacillus subtilis [23] = experiment: Antibacterial activity against Bacillus subtilis ATCC 6633 at 25 mg/ml after 24 hrs by agar diffusion test; conditions: ATCC 6633, 24 h, read-out: DIZ; procedure, shortened: as §1
Bacillus [24] = experiment: Antibacterial activity against Bacillus idosus B 241 at 25 mg/ml after 24 hrs by agar diffusion test; conditions: B 241, 24 h, read-out: DIZ; procedure, shortened: as §1
Priestia megaterium [25] = experiment: Antibacterial activity against Bacillus megaterium NRRL 1353895 at 25 mg/ml after 24 hrs by agar diffusion test; conditions: NRRL 1353895, 24 h, read-out: DIZ; procedure, shortened: as §1
Bacillus mycoides [26] = experiment: Antibacterial activity against Bacillus mycoides DSMZ 274 at 25 mg/ml after 24 hrs by agar diffusion test; conditions: DSMZ 274, 24 h, read-out: DIZ; procedure, shortened: as §1
Bacillus cereus [27] = experiment: Antibacterial activity against Bacillus cereus ATCC 11778 at 25 mg/ml after 24 hrs by agar diffusion test; conditions: ATCC 11778, 24 h, read-out: DIZ; procedure, shortened: as §1
Acinetobacter johnsonii [28] = experiment: Antibacterial activity against Acinetobacter johnsonii ATCC 17909 at 25 mg/ml after 24 hrs by agar diffusion test; conditions: ATCC 17909, 24 h, read-out: DIZ; procedure, shortened: as §1
Staphylococcus aureus [29] = experiment: Antibacterial activity against Staphylococcus aureus NRRL B 313 at 25 mg/ml after 24 hrs by agar diffusion test; conditions: NRRL B 313, 24 h, read-out: DIZ; procedure, shortened: as §3
Micrococcus luteus [30] = experiment: Antibacterial activity against Sarcina lutea ATCC 9341 at 25 mg/ml after 24 hrs by agar diffusion test; conditions: ATCC 9341, 24 h, read-out: DIZ; procedure, shortened: as §3

## CN[C@@H]1[C@H](O[C@H]2[C@H](O[C@H]3[C@H](O)[C@@H](O)[C@H](N=C(N)N)[C@@H](O)[C@@H]3N=C(N)N)O[C@@H](C)[C@]2(O)C=O)O[C@@H](CO)[C@H](O)[C@H]1O [STREPTOMYCIN]
Micrococcus luteus [1]
  zone of inhibition at 25000 µg/mL: 30 mm
Escherichia coli [2]
  zone of inhibition at 25000 µg/mL: 35 mm
Bacillus subtilis [3]
  zone of inhibition at 5000 µg/mL: 30 mm
Bacillus [4]
  zone of inhibition at 5000 µg/mL: 27 mm
Priestia megaterium [5]
  zone of inhibition at 5000 µg/mL: 25 mm
Bacillus mycoides [6]
  zone of inhibition at 5000 µg/mL: 30 mm
Bacillus cereus [7]
  zone of inhibition at 5000 µg/mL: 28 mm
Acinetobacter johnsonii [8]
  zone of inhibition at 5000 µg/mL: 24 mm
Staphylococcus aureus [9]
  zone of inhibition at 5000 µg/mL: 26 mm
Micrococcus luteus [10]
  zone of inhibition at 5000 µg/mL: 22 mm
Micrococcus luteus [11]
  zone of inhibition at 5000 µg/mL: 25 mm
Escherichia coli [12]
  zone of inhibition at 5000 µg/mL: 26 mm
Bacillus subtilis [13]
  zone of inhibition at 1000 µg/mL: 25 mm
Bacillus [14]
  zone of inhibition at 1000 µg/mL: 21 mm
Priestia megaterium [15]
  zone of inhibition at 1000 µg/mL: 20 mm
Bacillus mycoides [16]
  zone of inhibition at 1000 µg/mL: 25 mm
Bacillus cereus [17]
  zone of inhibition at 1000 µg/mL: 23 mm
Acinetobacter johnsonii [18]
  zone of inhibition at 1000 µg/mL: 20 mm
Staphylococcus aureus [19]
  zone of inhibition at 1000 µg/mL: 20 mm
Micrococcus luteus [20]
  zone of inhibition at 1000 µg/mL: 19 mm
Micrococcus luteus [21]
  zone of inhibition at 1000 µg/mL: 20 mm
Escherichia coli [22]
  zone of inhibition at 1000 µg/mL: 23 mm
Bacillus subtilis [23]
  zone of inhibition at 25000 µg/mL: 35 mm
Bacillus [24]
  zone of inhibition at 25000 µg/mL: 30 mm
Priestia megaterium [25]
  zone of inhibition at 25000 µg/mL: 30 mm
Bacillus mycoides [26]
  zone of inhibition at 25000 µg/mL: 35 mm
Bacillus cereus [27]
  zone of inhibition at 25000 µg/mL: 30 mm
Acinetobacter johnsonii [28]
  zone of inhibition at 25000 µg/mL: 30 mm
Staphylococcus aureus [29]
  zone of inhibition at 25000 µg/mL: 32 mm
Micrococcus luteus [30]
  zone of inhibition at 25000 µg/mL: 27 mm
